Experimental findings from ChEMBL document CHEMBL1148341, “Selective inhibition of Trypanosoma brucei 6-phosphogluconate dehydrogenase by high-energy intermediate and transition-state analogues” (J Med Chem, 2004) are described below.

For assay [1], the system named is Leishmania donovani. As to the kind of experiment: In vitro antiparasitic activity was determined against Leishmania donovani. In kind it is functional, organism-based. In a few lines:
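Mouse peritoneal macrophages in RPMI 1640 with 10% heat-inactivated FBS, infected after 24 h with L. donovani amastigotes (3:1 amastigotes to macrophages); free amastigotes removed at 4 h. Next day, drug dilutions added; 96 h at 37 °C, 5% CO2. Slides methanol-fixed and Giemsa-stained; infected vs noninfected macrophages counted microscopically as % of control; IC50 by linear regression.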

Assay [2] concerns Plasmodium falciparum. Briefly: In vitro antiparasitic activity against Plasmodium falciparum. In kind it is functional, organism-based.
For assay [3], the system named is Trypanosoma cruzi. As to the kind of experiment: In vitro antiparasitic activity was determined against Trypanosoma cruzi. In kind it is functional, organism-based. In a few lines:
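L-6 rat myoblasts (2000 cells/well, RPMI 1640, 10% FBS, 2 mM L-glutamine) infected after 24 h with 5000 T. cruzi Tulahuen C2C4 LacZ trypomastigotes plus serial drug dilutions; 4 days at 37 °C, 5% CO2. MIC read microscopically; for IC50, CPRG/Nonidet added, colour read at 540 nm after 2–4 h, IC50 from sigmoidal curve.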

In assay [4] the test system is Trypanosoma brucei. As to the kind of experiment: In vitro antiparasitic activity was determined against Trypanosoma brucei. In kind it is functional, organism-based.
Assay [5] has as its system L6. Briefly: In vitro cytotoxic activity was determined against L6 cells. In kind it is functional, cell-based, Rattus norvegicus.
Assay [6] deals with L6. Briefly: In vitro cytotoxic activity against L6 cells. In kind it is functional, cell-based. Particulars: Rattus norvegicus; call rule not given here.
For assay [7], the target named is 6-phosphogluconate dehydrogenase (Ovis aries) (UniProt P00349). As to the kind of experiment: Inhibition constant against 6-phosphogluconate dehydrogenase of sheep liver; NI denotes no inhibition.
Sequence of 6-phosphogluconate dehydrogenase (Ovis aries) (P00349 whole entry, looked up): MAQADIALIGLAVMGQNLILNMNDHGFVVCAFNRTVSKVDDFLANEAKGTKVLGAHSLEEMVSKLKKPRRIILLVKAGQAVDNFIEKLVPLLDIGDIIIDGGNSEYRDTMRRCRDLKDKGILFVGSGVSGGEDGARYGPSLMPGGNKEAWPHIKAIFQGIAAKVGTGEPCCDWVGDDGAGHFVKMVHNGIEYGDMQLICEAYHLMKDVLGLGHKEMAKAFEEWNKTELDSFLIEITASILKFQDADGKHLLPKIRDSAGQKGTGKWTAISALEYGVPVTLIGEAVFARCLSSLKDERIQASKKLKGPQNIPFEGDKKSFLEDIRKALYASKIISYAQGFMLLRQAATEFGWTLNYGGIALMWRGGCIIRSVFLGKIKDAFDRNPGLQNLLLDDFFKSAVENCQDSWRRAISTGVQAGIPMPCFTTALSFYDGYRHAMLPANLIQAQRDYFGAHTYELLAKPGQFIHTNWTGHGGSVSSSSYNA
Assay [8] has as its target 6-phosphogluconate dehydrogenase (Trypanosoma brucei) (UniProt P31072). Briefly: Inhibition constant against 6-phosphogluconate dehydrogenase of Trypanosoma brucei expressed in Escherichia coli; NI denotes no inhibition.

As usually defined, the pIC50 is the negative decadic logarithm of the IC50, by convention in mol/L.

Molecules are shown by their SMILES. pIC50: −log10 of the molar value. A value given as a limit tells only on which side of the number the result lay.

Sequence of 6-phosphogluconate dehydrogenase (Trypanosoma brucei) (P31072 whole entry, looked up): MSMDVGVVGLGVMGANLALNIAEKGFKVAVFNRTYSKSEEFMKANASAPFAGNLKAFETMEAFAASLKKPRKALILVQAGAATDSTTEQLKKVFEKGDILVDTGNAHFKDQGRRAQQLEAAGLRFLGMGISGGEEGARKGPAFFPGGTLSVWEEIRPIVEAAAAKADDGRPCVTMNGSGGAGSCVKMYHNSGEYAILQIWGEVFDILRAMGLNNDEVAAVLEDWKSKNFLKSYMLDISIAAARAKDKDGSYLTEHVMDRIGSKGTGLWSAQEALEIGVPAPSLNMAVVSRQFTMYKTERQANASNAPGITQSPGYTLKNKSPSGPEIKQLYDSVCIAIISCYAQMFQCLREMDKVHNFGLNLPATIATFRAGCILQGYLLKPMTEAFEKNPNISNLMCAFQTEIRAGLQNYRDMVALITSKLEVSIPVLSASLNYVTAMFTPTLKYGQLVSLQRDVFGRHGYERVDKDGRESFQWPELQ

`CC(=O)O[C@H](COP(=O)(OCc1ccccc1)OCc1ccccc1)[C@@H](OC(C)=O)C(=O)N(OCc1ccccc1)C(C)=O`: the pIC50 in assay [1] was under 4.32; in assay [2] it was under 4.10; in assay [3], under 3.84; in assay [4] it was 4.31.
The matching figures for `O=C1OC[C@@H](OC2CCCO2)[C@H]1OC1CCCO1` (stereo partly drawn): under 3.98, 4.11, under 3.50 and 3.95.
In the case of `O=C1OC[C@@H](O)[C@H]1O`, the IC50 entry in assay [5] was “Not Active”.
Regarding `CC1(C)OC[C@H](CSCC(=O)OCc2ccccc2)O1`, the pIC50 in assay [1] is under 4.00; in assay [2], under 3.77; in assay [3] it was 3.67; in assay [4], under 3.52.
Regarding `O=C(NO)[C@H](OC1CCCO1)[C@@H](CCO)OC1CCCO1` (stereo partly drawn), the pIC50 is under 4.03 in assay [1], about 3.80 in assay [2], under 3.55 in assay [3] and 4.21 in assay [4].
Take `CC(=O)O[C@H](COP(=O)(O)O)[C@@H](OC(C)=O)C(=O)NO`: the negative logarithm of the IC50 (pIC50) in assay [6] is under 3.55; in assay [2], under 3.80; in assay [3] it was under 3.55; in assay [4] it was 3.64.
Consider `O=C(NOCc1ccccc1)[C@H](O)[C@H](O)COP(=O)(OCc1ccccc1)OCc1ccccc1`, for which the pIC50 in assay [1] was 4.48; in assay [2], under 4.00; in assay [3], under 3.75; in assay [4], 3.89.
Turning to `O=C(C[S+]([O-])C[C@H](O)COP(=O)(OCc1ccccc1)OCc1ccccc1)OCc1ccccc1` (stereo partly drawn), the negative-log IC50 (pIC50) is under 4.25 in assay [1], under 4.03 in assay [2], under 3.77 in assay [3] and 4.09 in assay [4]. The Ki result in assay [7] and in assay [8] was “Not Active” throughout.
Turning to `CC1(C)O[C@H](COP(=O)(O)O)[C@H](C(N)=O)O1`, the pIC50 in assay [6] was under 3.66; in assay [2], under 3.71; in assay [3] it was 3.88; in assay [4], 3.67.
Take `O=C(NO)[C@H](O)[C@H](O)COP(=O)(O)O`: the pIC50 in assay [6] was 3.57; in assay [1] it was under 3.89; in assay [2], under 3.67; in assay [3], under 3.41; in assay [4], under 3.41.
Take `CC(=O)O[C@H](COP(=O)(OCc1ccccc1)OCc1ccccc1)[C@@H](OC(C)=O)C(=O)NOCc1ccccc1`: the pIC50 in assay [1] is under 4.77; in assay [2], under 4.07; in assay [3], under 3.81; in assay [4] it was 4.22. The Ki result in assay [7] and in assay [8] was “Not Active” in each case.
`O=C(C[S+]([O-])C[C@@H](COP(=O)(OCc1ccccc1)OCc1ccccc1)OC1CCCO1)OCc1ccccc1` (stereo partly drawn): the pIC50 in assay [6] is 4.04; in assay [2] it was 5.15; in assay [3], 4.09; in assay [4], 4.14. In addition, the Ki entry in assay [7] and in assay [8] was “Not Active” throughout.
Take `CC(=O)O[C@H](COP(=O)(O)O)C[S+]([O-])CC(=O)O` (stereo partly drawn): in assay [5], the IC50 result is reported as “Not Active”. Also, the pIC50 in assay [1] was under 4.00; in assay [2], under 3.79; in assay [3] it was under 3.53; in assay [4], 3.95.
Take `O=C(O)C[S+]([O-])C[C@H](O)COP(=O)(O)O` (stereo partly drawn): the pIC50 in assay [6] is 3.46; in assay [2] it was under 3.72; in assay [3], under 3.46; in assay [4], 3.61.
For `O=C(NO)[C@H](O)[C@H](O)CO`, the pIC50 in assay [1] was under 3.70; in assay [2], 4.74; in assay [3] it was 3.54; in assay [4] it was 3.94.
For `CC1(C)O[C@H](COP(=O)(OCc2ccccc2)OCc2ccccc2)[C@H](C(=O)NOCc2ccccc2)O1`, in that order: under 4.26, under 4.04, under 3.78 and 3.90.
On to `CC1(C)O[C@H](CO)[C@H](C(=O)NOCc2ccccc2)O1`, for which the negative-log IC50 (pIC50) in assay [6] was 4.43; in assay [1], 4.52; in assay [2], 4.28; in assay [3], under 4.49; in assay [4] it was 5.46.
Turning to `CC(=O)O[C@H](COP(=O)(OCc1ccccc1)OCc1ccccc1)CSCC(=O)OCc1ccccc1`, the pIC50 was 4.55 in assay [1], 4.21 in assay [2], under 3.79 in assay [3] and 3.86 in assay [4].
With `NC(=O)[C@H](O)[C@H](O)COP(=O)(O)O`, the pIC50 in assay [6] is under 3.38; in assay [1], under 3.86; in assay [2], under 3.63; in assay [3], under 3.38; in assay [4], 3.56.
Regarding `CC1(C)O[C@H](COP(=O)(O)O)[C@H](C(=O)NO)O1`, the pIC50 in assay [6] was under 3.48; in assay [1], under 3.95; in assay [2], under 3.74; in assay [3], under 3.48; in assay [4], under 3.48.
`O=C(CSC[C@H](O)CO)OCc1ccccc1`: the negative logarithm of the IC50 (pIC50) in assay [1] is under 3.93; in assay [2], under 3.71; in assay [3], 3.67; in assay [4] it was 4.12.
Regarding `CC(=O)O[C@H](COP(=O)(OCc1ccccc1)OCc1ccccc1)C[S+]([O-])CC(=O)OCc1ccccc1` (stereo partly drawn), the pIC50 is 4.22 in assay [6]; 4.57 in assay [1]; 4.74 in assay [2]; under 3.80 in assay [3]; 4.44 in assay [4]. For the same compound, the Ki entry in assay [7] and in assay [8] was “Not Active” each time.
On to `CC1(C)O[C@@H]2COC(=O)[C@@H]2O1`, for which the IC50 result in assay [5] is reported as “Not Active”. Also, the pIC50 in assay [1] was under 3.72; in assay [2], under 3.50; in assay [3] it was under 3.24; in assay [4], 3.58.
As for `O=C(CSC[C@H](O)COP(=O)(OCc1ccccc1)OCc1ccccc1)OCc1ccccc1`, the pIC50 in assay [1] was 4.64; in assay [2], 4.19; in assay [3], 3.91; in assay [4], 4.33.
